In ChEMBL document CHEMBL4622869, “Discovery and structure-activity relationships study of positive allosteric modulators of the M3 muscarinic acetylcholine receptor” (Bioorg Med Chem, 2020):

Columns and labels:
[1] = biological target: Muscarinic acetylcholine receptor M3 (Rattus norvegicus) (UniProt P08483); assay: Positive allosteric modulation of muscarinic acetylcholine receptor M3 in Sprague-Dawley rat urinary bladder assessed as increase in 8 Hz electrical field stimulation-induced bladder contraction by measuring tension of isolated bladder contraction at 3 uM (reference value: 2.21 +/- 0.26 g)
Outline: (§1)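 Female Sprague-Dawley rats, 9–10 weeks old. Longitudinal bladder strips (~10×2 mm) in Krebs at 37°C, gassed with 95% O2/5% CO2. EFS at 8 Hz, 10 s trains, 0.3 ms pulses, voltage set to give about half-maximal response. Drug added cumulatively at 1, 3 and 10 μM, 10 stimulations per concentration. Contraction = peak minus basal tone, averaged over the last 3 contractions and compared with pre-drug value (n=7).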

[2] = biological target: Muscarinic acetylcholine receptor M3 (Homo sapiens) (UniProt P20309); assay: (§2) Positive allosteric modulation of recombinant human muscarinic acetylcholine receptor M3 expressed in CHOK1 cells assessed as increase in carbachol-induced intracellular calcium flux preincubated for 5 mins followed by carbachol addition by Fluo4-AM dye based FLIPR assay; type: functional, cell-based; conditions: CHO-K1
Outline: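 Human M3 in CHO-K1 cells, Fluo-4 AM loaded (3.1 μM, ~2 h, room temperature). Test substance at 0.01–30 μM added ~5 min before a carbachol concentration series (0.0024 nM–100 μM); Ca2+ flux read on FLIPR Tetra to give carbachol concentration-response curves, with DMSO as vehicle.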

[3] = biological target: T1, Muscarinic acetylcholine receptor M2 (Rattus norvegicus) (UniProt P10980); assay: as §2, with “rat” for “human”, “M2” for “M3”, “cells coexpressing G-alpha16” for “cells”, “flux at 10 uM” for “flux”, “assay relative to carbachol” for “assay”; type: functional, cell-based; conditions: CHO-K1
T1 sequence (whole entry): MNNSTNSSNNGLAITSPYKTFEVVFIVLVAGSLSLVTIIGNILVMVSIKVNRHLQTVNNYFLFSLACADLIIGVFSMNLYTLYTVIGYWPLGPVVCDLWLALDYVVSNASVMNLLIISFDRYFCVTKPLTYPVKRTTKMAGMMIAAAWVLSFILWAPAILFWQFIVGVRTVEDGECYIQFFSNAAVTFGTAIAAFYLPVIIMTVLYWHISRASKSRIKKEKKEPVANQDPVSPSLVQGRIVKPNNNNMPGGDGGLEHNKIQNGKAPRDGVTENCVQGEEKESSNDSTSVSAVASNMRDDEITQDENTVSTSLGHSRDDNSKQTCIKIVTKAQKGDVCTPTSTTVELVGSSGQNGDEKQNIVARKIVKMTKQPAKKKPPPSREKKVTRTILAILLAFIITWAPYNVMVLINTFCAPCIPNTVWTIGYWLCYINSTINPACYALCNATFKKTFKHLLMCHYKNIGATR
Outline: (§3)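 CHO-K1 cells stably expressing human or rat M1–M5; M2 and M4 lines also co-express human Gα16. Cells loaded with 3.1 μM Fluo-4 AM in HBSS/20 mM HEPES pH 7.5/BSA/2.5 mM probenecid for ~2 h at room temperature. Test substance at 10 μM final, then carbachol (0.0024 nM–100 μM) ~5 min later; Ca2+ read by FLIPR Tetra. Fold shift = carbachol EC50 without / with test substance, from logistic fits.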

[4] = Total clearance in Crl:CD(SD) rat at 0.3 mg/kg, iv measured up to 24 hrs by LC-MS/MS analysis; type: ADME, organism-based; conditions: in vivo
Outline: (§4)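 Male Crl:CD(SD) rats, 8 weeks old, food deprived (n=4); iv 0.3 mg/kg or po 1 mg/kg in DMF/propylene glycol/water for injection (1/1/8) containing 1 M NaOH (2 equivalents). Plasma sampled to 24 h, assayed by validated LC-MS/MS. Parameters from each animal by noncompartmental analysis, reported as means.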

[5] = biological target: Muscarinic acetylcholine receptor M3 (Rattus norvegicus) (UniProt P08483); assay: Positive allosteric modulation of muscarinic acetylcholine receptor M3 in Sprague-Dawley rat urinary bladder assessed as increase in 8 Hz electrical field stimulation-induced bladder contraction; outline: as §1
[6] = biological target: T2, Muscarinic acetylcholine receptor M4 (Rattus norvegicus) (UniProt P08485); assay: as §2, with “rat” for “human”, “M4” for “M3”, “cells coexpressing G-alpha16” for “cells”, “flux at 10 uM” for “flux”, “assay relative to carbachol” for “assay”; type: functional, cell-based; conditions: CHO-K1; outline: as §3
T2 sequence (whole entry): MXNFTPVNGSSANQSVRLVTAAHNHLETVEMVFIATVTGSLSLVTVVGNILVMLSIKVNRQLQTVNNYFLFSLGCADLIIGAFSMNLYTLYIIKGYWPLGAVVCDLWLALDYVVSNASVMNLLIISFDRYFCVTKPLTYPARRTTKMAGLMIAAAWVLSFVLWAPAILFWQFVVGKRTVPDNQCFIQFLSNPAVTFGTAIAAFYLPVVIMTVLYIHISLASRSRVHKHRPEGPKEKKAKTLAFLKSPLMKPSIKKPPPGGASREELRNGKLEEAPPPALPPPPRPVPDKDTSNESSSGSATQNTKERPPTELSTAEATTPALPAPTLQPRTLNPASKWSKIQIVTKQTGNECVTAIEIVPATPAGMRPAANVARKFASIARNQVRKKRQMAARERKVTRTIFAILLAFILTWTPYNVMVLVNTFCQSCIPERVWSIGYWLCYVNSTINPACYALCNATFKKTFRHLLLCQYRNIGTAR

[7] = biological target: T3, Muscarinic acetylcholine receptor M1 (Homo sapiens) (UniProt P11229); assay: as §2, with “M1” for “M3”, “flux at 10 uM” for “flux”, “assay relative to carbachol” for “assay”; type: functional, cell-based; conditions: CHO-K1; outline: as §3
T3 sequence (whole entry): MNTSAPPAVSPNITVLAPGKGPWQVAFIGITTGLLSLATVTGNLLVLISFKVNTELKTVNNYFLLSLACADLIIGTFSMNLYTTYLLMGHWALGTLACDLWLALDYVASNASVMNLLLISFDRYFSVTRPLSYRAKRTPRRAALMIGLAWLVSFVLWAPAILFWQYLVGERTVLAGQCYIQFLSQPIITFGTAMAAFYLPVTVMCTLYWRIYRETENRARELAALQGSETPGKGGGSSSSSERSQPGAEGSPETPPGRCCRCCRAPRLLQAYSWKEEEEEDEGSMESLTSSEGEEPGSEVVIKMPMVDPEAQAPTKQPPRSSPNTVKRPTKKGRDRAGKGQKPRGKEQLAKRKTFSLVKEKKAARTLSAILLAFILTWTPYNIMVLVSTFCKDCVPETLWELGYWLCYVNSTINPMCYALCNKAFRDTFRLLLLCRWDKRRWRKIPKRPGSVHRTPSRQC

[8] = AUCinfinity in Crl:CD(SD) rat at 1 mg/kg, po measured up to 24 hrs by LC-MS/MS analysis; type: ADME, organism-based; design: dose 1 mg/kg, time infinity, route oral; conditions: in vivo; outline: as §4

Chain of Muscarinic acetylcholine receptor M3 (Rattus norvegicus) (P08483 whole entry, looked up): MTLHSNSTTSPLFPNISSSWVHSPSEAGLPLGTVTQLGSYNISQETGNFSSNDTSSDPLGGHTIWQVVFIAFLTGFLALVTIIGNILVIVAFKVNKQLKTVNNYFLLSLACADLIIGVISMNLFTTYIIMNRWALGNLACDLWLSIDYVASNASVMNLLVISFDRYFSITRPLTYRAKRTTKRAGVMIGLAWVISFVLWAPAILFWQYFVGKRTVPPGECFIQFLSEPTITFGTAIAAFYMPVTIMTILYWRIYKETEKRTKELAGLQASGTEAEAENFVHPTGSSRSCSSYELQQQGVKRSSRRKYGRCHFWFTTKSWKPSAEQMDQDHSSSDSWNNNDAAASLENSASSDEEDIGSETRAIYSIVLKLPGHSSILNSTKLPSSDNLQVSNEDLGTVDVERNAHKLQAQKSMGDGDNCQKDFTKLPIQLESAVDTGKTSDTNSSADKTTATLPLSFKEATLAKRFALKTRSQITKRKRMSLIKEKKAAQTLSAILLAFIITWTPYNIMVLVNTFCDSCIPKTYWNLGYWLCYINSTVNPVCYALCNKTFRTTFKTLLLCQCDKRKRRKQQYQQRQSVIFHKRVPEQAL
Chain of Muscarinic acetylcholine receptor M3 (Homo sapiens) (P20309 whole entry, looked up): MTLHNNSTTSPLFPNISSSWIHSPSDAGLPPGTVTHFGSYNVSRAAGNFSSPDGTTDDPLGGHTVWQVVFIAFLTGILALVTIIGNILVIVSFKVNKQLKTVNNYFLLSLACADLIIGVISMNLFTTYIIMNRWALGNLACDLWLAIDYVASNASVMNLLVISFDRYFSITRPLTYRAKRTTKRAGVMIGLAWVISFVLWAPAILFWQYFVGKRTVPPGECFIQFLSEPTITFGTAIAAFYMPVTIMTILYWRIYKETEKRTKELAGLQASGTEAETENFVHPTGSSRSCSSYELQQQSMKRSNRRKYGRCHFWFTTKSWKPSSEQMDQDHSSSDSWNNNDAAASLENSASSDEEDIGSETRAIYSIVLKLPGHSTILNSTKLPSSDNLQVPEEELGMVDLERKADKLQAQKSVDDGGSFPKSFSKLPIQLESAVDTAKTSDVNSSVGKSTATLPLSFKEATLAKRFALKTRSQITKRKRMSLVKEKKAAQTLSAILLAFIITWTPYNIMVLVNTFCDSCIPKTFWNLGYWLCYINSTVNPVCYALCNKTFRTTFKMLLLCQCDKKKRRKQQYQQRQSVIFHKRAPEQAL

Activity [1]: 2.79 g
Activity [2]: Dose-dependent effect
fold change (FC) [3]: 1.6
clearance [4]: 15.3 mL/min/kg
Activity [5]: Dose-dependent effect
fold change (FC) [6]: 0.7
fold change (FC) [7]: 2.3
AUC(0-inf) [8]: 209 ng·h/mL
SMILES: CC[C@@H]1CCCN1Cc1sc(NC(=O)c2cnc(N3CCC(C(=O)O)CC3)cn2)nc1-c1ccc(OC)c(C(F)(F)F)c1.Cl.Cl
